Measurements taken from ChEMBL document CHEMBL4689842, “EUbOPEN Chemogenomics Library wave 1” (2021).

Tested on: Fibroblast
Assay: Multiplex assay against human fibroblast
Assay type: toxicity, cell-based
Outline: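 Phenotypes for tubulin, mitochondrial mass and membrane permeability are expressed as per cents of healthy-nucleus cells. Cells were stained live at seeding with Hoechst33342, BioTracker Green Microtubule Cytoskeleton Dye, MitoTracker Red and Annexin V Alexa Fluor 680, then imaged after compound addition on a CQ1 microscope at 37°C and 5% CO2. Machine-learning gating in CellPathfinder separated Hoechst high-intensity objects from normal cells, divided normal cells by nuclear state (healthy, pyknosed, fragmented) and divided pyknosed cells into mitotic or apoptotic.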

[1] = 12 h, 1 µM, compound concentration 1 uM, replicate 1
[2] = 12 h, 1 µM, compound concentration 1 uM, replicate 2
[3] = 12 h, 10 µM, compound concentration 10 uM, replicate 1
[4] = 12 h, 10 µM, compound concentration 10 uM, replicate 2
[5] = 24 h, 1 µM, compound concentration 1 uM, replicate 1
[6] = 24 h, 1 µM, compound concentration 1 uM, replicate 2
[7] = 24 h, 10 µM, compound concentration 10 uM, replicate 1
[8] = 24 h, 10 µM, compound concentration 10 uM, replicate 2
[9] = 48 h, 1 µM, compound concentration 1 uM, replicate 1
[10] = 48 h, 1 µM, compound concentration 1 uM, replicate 2
[11] = 48 h, 10 µM, compound concentration 10 uM, replicate 1
[12] = 48 h, 10 µM, compound concentration 10 uM, replicate 2

O=C(Nc1cccnn1)N1CCC(=Cc2cccc(Oc3ccc(C(F)(F)F)cn3)c2)CC1
Population Apoptotic (%) [1]: 59%
Population Fragmented Nuclei (%) [1]: 24%
Population Healthy Nuclei (%) [1]: 56%
Population Hoechst High Intensity Objects (%) [1]: 10%
Population Membrane Permeable-Phenotype (%) [1]: 20%
Population Mitochondria Different-Phenotype (%) [1]: 10%
Population Normal (%) [1]: 89%
Population Pyknosed Nuclei (%) [1]: 18%
Population Tubulin-Different-Phenotype (%) [1]: 28%
Total Cell Count [1]: 217
Population Apoptotic (%) [2]: 60%
Population Fragmented Nuclei (%) [2]: 71%
Population Healthy Nuclei (%) [2]: 17%
Population Hoechst High Intensity Objects (%) [2]: 44%
Population Membrane Permeable-Phenotype (%) [2]: 25%
Population Mitochondria Different-Phenotype (%) [2]: 0%
Population Mitotic Cells (%) [2]: 40%
Population Normal (%) [2]: 55%
Population Pyknosed Nuclei (%) [2]: 10%
Population Tubulin-Different-Phenotype (%) [2]: 25%
Total Cell Count [2]: 83
Population Apoptotic (%) [3]: 73%
Population Fragmented Nuclei (%) [3]: 34%
Population Healthy Nuclei (%) [3]: 52%
Population Hoechst High Intensity Objects (%) [3]: 14%
Population Membrane Permeable-Phenotype (%) [3]: 6%
Population Mitochondria Different-Phenotype (%) [3]: 5%
Population Mitotic Cells (%) [3]: 26%
Population Normal (%) [3]: 85%
Population Pyknosed Nuclei (%) [3]: 13%
Population Tubulin-Different-Phenotype (%) [3]: 7%
Total Cell Count [3]: 170
Population Apoptotic (%) [4]: 25%
Population Fragmented Nuclei (%) [4]: 50%
Population Healthy Nuclei (%) [4]: 37%
Population Hoechst High Intensity Objects (%) [4]: 24%
Population Membrane Permeable-Phenotype (%) [4]: 12%
Population Mitochondria Different-Phenotype (%) [4]: 12%
Population Mitotic Cells (%) [4]: 75%
Population Normal (%) [4]: 75%
Population Pyknosed Nuclei (%) [4]: 12%
Population Tubulin-Different-Phenotype (%) [4]: 4%
Total Cell Count [4]: 85
Population Apoptotic (%) [5]: 72%
Population Fragmented Nuclei (%) [5]: 28%
Population Healthy Nuclei (%) [5]: 58%
Population Hoechst High Intensity Objects (%) [5]: 6%
Population Membrane Permeable-Phenotype (%) [5]: 9%
Population Mitochondria Different-Phenotype (%) [5]: 12%
Population Mitotic Cells (%) [5]: 27%
Population Normal (%) [5]: 93%
Population Pyknosed Nuclei (%) [5]: 13%
Population Tubulin-Different-Phenotype (%) [5]: 27%
Total Cell Count [5]: 238
Population Apoptotic (%) [6]: 60%
Population Fragmented Nuclei (%) [6]: 60%
Population Healthy Nuclei (%) [6]: 28%
Population Hoechst High Intensity Objects (%) [6]: 42%
Population Membrane Permeable-Phenotype (%) [6]: 23%
Population Mitochondria Different-Phenotype (%) [6]: 23%
Population Mitotic Cells (%) [6]: 40%
Population Normal (%) [6]: 57%
Population Pyknosed Nuclei (%) [6]: 11%
Population Tubulin-Different-Phenotype (%) [6]: 38%
Total Cell Count [6]: 78
Population Apoptotic (%) [7]: 65%
Population Fragmented Nuclei (%) [7]: 28%
Population Healthy Nuclei (%) [7]: 57%
Population Hoechst High Intensity Objects (%) [7]: 18%
Population Membrane Permeable-Phenotype (%) [7]: 1%
Population Mitochondria Different-Phenotype (%) [7]: 2%
Population Mitotic Cells (%) [7]: 35%
Population Normal (%) [7]: 81%
Population Pyknosed Nuclei (%) [7]: 13%
Population Tubulin-Different-Phenotype (%) [7]: 2%
Total Cell Count [7]: 179
Population Apoptotic (%) [8]: 33%
Population Fragmented Nuclei (%) [8]: 51%
Population Healthy Nuclei (%) [8]: 38%
Population Hoechst High Intensity Objects (%) [8]: 23%
Population Membrane Permeable-Phenotype (%) [8]: 12%
Population Mitochondria Different-Phenotype (%) [8]: 8%
Population Mitotic Cells (%) [8]: 66%
Population Normal (%) [8]: 76%
Population Pyknosed Nuclei (%) [8]: 9%
Population Tubulin-Different-Phenotype (%) [8]: 20%
Total Cell Count [8]: 81

CCOC(=O)c1c(C)[nH]c2ccc3c(c12)CN1CCc2cc(OC)ccc2C1O3 (stereo not drawn)
Population Apoptotic (%) [1]: 69%
Population Fragmented Nuclei (%) [1]: 21%
Population Healthy Nuclei (%) [1]: 51%
Population Hoechst High Intensity Objects (%) [1]: 8%
Population Membrane Permeable-Phenotype (%) [1]: 8%
Population Mitochondria Different-Phenotype (%) [1]: 23%
Population Mitotic Cells (%) [1]: 30%
Population Normal (%) [1]: 91%
Population Pyknosed Nuclei (%) [1]: 26%
Population Tubulin-Different-Phenotype (%) [1]: 43%
Total Cell Count [1]: 150
Population Apoptotic (%) [2]: 9%
Population Fragmented Nuclei (%) [2]: 9%
Population Healthy Nuclei (%) [2]: 76%
Population Hoechst High Intensity Objects (%) [2]: 9%
Population Membrane Permeable-Phenotype (%) [2]: 3%
Population Mitochondria Different-Phenotype (%) [2]: 70%
Population Mitotic Cells (%) [2]: 90%
Population Normal (%) [2]: 90%
Population Pyknosed Nuclei (%) [2]: 14%
Population Tubulin-Different-Phenotype (%) [2]: 62%
Total Cell Count [2]: 65
Population Apoptotic (%) [3]: 82%
Population Fragmented Nuclei (%) [3]: 18%
Population Healthy Nuclei (%) [3]: 38%
Population Hoechst High Intensity Objects (%) [3]: 7%
Population Membrane Permeable-Phenotype (%) [3]: 12%
Population Mitochondria Different-Phenotype (%) [3]: 74%
Population Mitotic Cells (%) [3]: 17%
Population Normal (%) [3]: 92%
Population Pyknosed Nuclei (%) [3]: 43%
Population Tubulin-Different-Phenotype (%) [3]: 80%
Total Cell Count [3]: 88
Population Apoptotic (%) [4]: 80%
Population Fragmented Nuclei (%) [4]: 2%
Population Healthy Nuclei (%) [4]: 75%
Population Hoechst High Intensity Objects (%) [4]: 11%
Population Membrane Permeable-Phenotype (%) [4]: 70%
Population Mitochondria Different-Phenotype (%) [4]: 100%
Population Mitotic Cells (%) [4]: 20%
Population Normal (%) [4]: 88%
Population Pyknosed Nuclei (%) [4]: 22%
Population Tubulin-Different-Phenotype (%) [4]: 100%
Total Cell Count [4]: 84
Population Apoptotic (%) [5]: 62%
Population Fragmented Nuclei (%) [5]: 29%
Population Healthy Nuclei (%) [5]: 58%
Population Hoechst High Intensity Objects (%) [5]: 13%
Population Membrane Permeable-Phenotype (%) [5]: 13%
Population Mitochondria Different-Phenotype (%) [5]: 13%
Population Mitotic Cells (%) [5]: 37%
Population Normal (%) [5]: 86%
Population Pyknosed Nuclei (%) [5]: 12%
Population Tubulin-Different-Phenotype (%) [5]: 48%
Total Cell Count [5]: 152
Population Apoptotic (%) [6]: 8%
Population Fragmented Nuclei (%) [6]: 9%
Population Healthy Nuclei (%) [6]: 75%
Population Hoechst High Intensity Objects (%) [6]: 5%
Population Membrane Permeable-Phenotype (%) [6]: 1%
Population Mitochondria Different-Phenotype (%) [6]: 58%
Population Mitotic Cells (%) [6]: 91%
Population Normal (%) [6]: 94%
Population Pyknosed Nuclei (%) [6]: 14%
Population Tubulin-Different-Phenotype (%) [6]: 35%
Total Cell Count [6]: 65
Population Apoptotic (%) [7]: 70%
Population Fragmented Nuclei (%) [7]: 27%
Population Healthy Nuclei (%) [7]: 46%
Population Hoechst High Intensity Objects (%) [7]: 20%
Population Membrane Permeable-Phenotype (%) [7]: 13%
Population Mitochondria Different-Phenotype (%) [7]: 70%
Population Mitotic Cells (%) [7]: 30%
Population Normal (%) [7]: 79%
Population Pyknosed Nuclei (%) [7]: 25%
Population Tubulin-Different-Phenotype (%) [7]: 86%
Total Cell Count [7]: 99
Population Apoptotic (%) [8]: 89%
Population Fragmented Nuclei (%) [8]: 6%
Population Healthy Nuclei (%) [8]: 52%
Population Hoechst High Intensity Objects (%) [8]: 11%
Population Membrane Permeable-Phenotype (%) [8]: 83%
Population Mitochondria Different-Phenotype (%) [8]: 100%
Population Mitotic Cells (%) [8]: 10%
Population Normal (%) [8]: 88%
Population Pyknosed Nuclei (%) [8]: 41%
Population Tubulin-Different-Phenotype (%) [8]: 100%
Total Cell Count [8]: 87
Population Apoptotic (%) [9]: 64%
Population Fragmented Nuclei (%) [9]: 32%
Population Healthy Nuclei (%) [9]: 54%
Population Hoechst High Intensity Objects (%) [9]: 14%
Population Membrane Permeable-Phenotype (%) [9]: 9%
Population Mitochondria Different-Phenotype (%) [9]: 9%
Population Mitotic Cells (%) [9]: 35%
Population Normal (%) [9]: 85%
Population Pyknosed Nuclei (%) [9]: 12%
Population Tubulin-Different-Phenotype (%) [9]: 47%
Total Cell Count [9]: 155
Population Apoptotic (%) [10]: 100%
Population Fragmented Nuclei (%) [10]: 33%
Population Healthy Nuclei (%) [10]: 66%
Population Hoechst High Intensity Objects (%) [10]: 11%
Population Membrane Permeable-Phenotype (%) [10]: 6%
Population Mitochondria Different-Phenotype (%) [10]: 3%
Population Mitotic Cells (%) [10]: 0%
Population Normal (%) [10]: 88%
Population Pyknosed Nuclei (%) [10]: 0%
Total Cell Count [10]: 185
Population Apoptotic (%) [11]: 90%
Population Fragmented Nuclei (%) [11]: 36%
Population Healthy Nuclei (%) [11]: 50%
Population Hoechst High Intensity Objects (%) [11]: 28%
Population Membrane Permeable-Phenotype (%) [11]: 10%
Population Mitochondria Different-Phenotype (%) [11]: 82%
Population Mitotic Cells (%) [11]: 10%
Population Normal (%) [11]: 71%
Population Pyknosed Nuclei (%) [11]: 12%
Population Tubulin-Different-Phenotype (%) [11]: 84%
Total Cell Count [11]: 108
Population Apoptotic (%) [12]: 66%
Population Fragmented Nuclei (%) [12]: 46%
Population Healthy Nuclei (%) [12]: 51%
Population Hoechst High Intensity Objects (%) [12]: 25%
Population Membrane Permeable-Phenotype (%) [12]: 0%
Population Mitochondria Different-Phenotype (%) [12]: 74%
Population Mitotic Cells (%) [12]: 33%
Population Normal (%) [12]: 74%
Population Pyknosed Nuclei (%) [12]: 1%
Population Tubulin-Different-Phenotype (%) [12]: 89%
Total Cell Count [12]: 223
